What was measured:
[1] = molecular target: T1, Prostaglandin E synthase (Homo sapiens) (UniProt O14684); test: Inhibition of mPGES1 in IL1beta-stimulated human A549 cell microsomes assessed as residual activity at 10 uM using PGH2 as substrate preincubated for 15 mins followed by substrate addition and measured after 1 min by RP-HPLC analysis relative to control
T1 sequence (whole entry): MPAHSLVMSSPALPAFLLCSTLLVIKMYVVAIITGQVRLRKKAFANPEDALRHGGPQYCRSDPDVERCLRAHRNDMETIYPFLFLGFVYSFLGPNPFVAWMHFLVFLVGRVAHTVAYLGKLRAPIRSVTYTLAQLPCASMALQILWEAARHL
Summary of the method: (§1)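 mPGES-1 source was microsomes from A549 cells treated 48 h with IL-1β (1 ng ml–1), obtained by sonication and differential centrifugation (10 000×g, then 174 000×g, 4 °C). Microsomes diluted in 0.1 M potassium phosphate pH 7.4 with 2.5 mM glutathione. Compound or DMSO vehicle added for 15 min at 4 °C; 20 μM PGH2 then reacted 1 min at 4 °C. Stopped with FeCl2/citric acid containing 11β-PGE2; PGE2 measured by SPE and RP-HPLC.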

[2] = molecular target: T2, Polyunsaturated fatty acid 5-lipoxygenase (Homo sapiens) (UniProt P09917); test: Inhibition of 5-LO in human neutrophils assessed as residual activity at 10 uM using arachidonic acid as substrate preincubated for 10 mins followed by substrate addition and measured after 10 mins by RP-HPLC analysis
T2 sequence (whole entry): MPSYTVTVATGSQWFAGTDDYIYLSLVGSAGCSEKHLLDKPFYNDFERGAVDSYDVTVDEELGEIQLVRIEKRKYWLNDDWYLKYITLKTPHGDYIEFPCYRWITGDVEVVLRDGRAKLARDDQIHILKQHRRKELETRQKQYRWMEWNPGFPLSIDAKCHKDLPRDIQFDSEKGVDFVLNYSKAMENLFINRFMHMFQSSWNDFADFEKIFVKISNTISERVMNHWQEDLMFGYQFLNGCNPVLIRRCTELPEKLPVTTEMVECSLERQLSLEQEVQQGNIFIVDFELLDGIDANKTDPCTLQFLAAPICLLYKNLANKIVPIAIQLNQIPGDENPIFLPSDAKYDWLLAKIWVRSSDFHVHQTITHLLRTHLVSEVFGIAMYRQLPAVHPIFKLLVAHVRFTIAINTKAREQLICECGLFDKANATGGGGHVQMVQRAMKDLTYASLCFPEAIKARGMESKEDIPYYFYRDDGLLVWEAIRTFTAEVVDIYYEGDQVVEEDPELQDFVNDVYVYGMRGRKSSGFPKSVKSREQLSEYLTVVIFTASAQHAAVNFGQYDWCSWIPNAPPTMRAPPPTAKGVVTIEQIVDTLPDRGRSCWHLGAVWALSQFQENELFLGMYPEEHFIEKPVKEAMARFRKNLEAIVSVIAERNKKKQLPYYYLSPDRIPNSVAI
Summary of the method: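 Freshly isolated human peripheral-blood neutrophils at 5 × 10^6 cells per ml in PBS pH 7.4 with 1 mM CaCl2 and 1 mg mL–1 glucose. Cells pre-treated 10 min with compound in DMSO (final 0.1%). Stimulated with 2.5 μM Ca2+ ionophore A23187 plus 20 μM arachidonic acid for 10 min at 37 °C, then stopped on ice with methanol. After C18 solid-phase extraction, LTB4 all-trans isomers and 5-H(P)ETE quantified by RP-HPLC against PGB1 internal standard.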

[3] = molecular target: T3, Prostaglandin E synthase (Homo sapiens, UniProt O14684); test: Inhibition of mPGES1 in IL1beta-stimulated human A549 cell microsomes using PGH2 as substrate preincubated for 15 mins followed by substrate addition and measured after 1 min by RP-HPLC analysis; summary of the method: as §1
T3 sequence (O14684 whole entry): T1 sequence (whole entry)

SMILES	Activity [1]	Activity [2]	IC50 [3]
CCOC(=O)C1CCCN(c2nc3c(C)cccn3c(=O)c2/C=C(\C#N)C(=O)NCc2ccccc2)C1 (configuration not stated)	86.8%		
COc1ccc(C(=O)N/C(=C\c2ccc(-c3cccc(C(F)(F)F)c3)o2)C(=O)NC(C)(C)C)cc1	88.6%		
COc1ccc(C(=O)N/C(=C\c2ccc(-c3ccccc3Cl)o2)C(=O)NCCCO)cc1	72.1%		
O=C(C1=C(O)C(=O)N(c2ncc(S(=O)(=O)c3ccc([N+](=O)[O-])cc3)s2)C1c1cccc(Cl)c1)c1ccc(Cl)cc1 (configuration not stated)	25%	56.6%	1900 nM
CCOc1ccc(C2C(C(=O)c3cc4ccccc4o3)=C(O)C(=O)N2c2nnc(SCc3ccc(Cl)cc3)s2)cc1OC (configuration not stated)	30.5%	92.5%	3700 nM

Continued, values first:

Activity [1]	Activity [2]	IC50 [3]	SMILES
82.6%			Cc1sc2ncn(CC(=O)Nc3ccc(Oc4ccccc4)cc3)c(=O)c2c1-c1ccccc1
80.1%			CC(=O)N[C@H]1[C@H](Oc2ccc(Nc3nc(-c4ccc(Cl)cc4)nc4ccccc34)cc2)O[C@H](CO)[C@@H](O)[C@H]1O
65.3%			CCOc1ccc(N2CC(c3nc4ccccc4n3CCOc3ccc(Cl)cc3)CC2=O)cc1 (configuration not stated)
